The source made the active and inactive calls. No cut-off for these calls is given here.

One may read the IC50 as the concentration that inhibits the measured activity by half.

Holding throughout (format): functional, cell-based
In one assay the test system is HeLa. The assay is described as follows: Antiproliferative activity against human HeLa cells after 72 hrs by MTS assay. An outline of the steps:
(§1)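 Cells grown in medium with L-glutamine, 10% fetal bovine serum and 1% penicillin/streptomycin, seeded at 5 × 10³ cells per well, then exposed for 72 h to a rising concentration series. Proliferation read by MTS reagent: 3 h incubation, absorbance at 490 nm. IC50 given as mean ± S.D. of three separate experiments.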

For a further assay, the system named is A549. As to the kind of experiment: Antiproliferative activity against human A549 cells after 72 hrs by MTS assay. The settings on record: A549, 72 h. An outline of the steps: as §1
For orientation: Tetrazolium assays rely on reduction of a dye to a coloured formazan, in cell work by metabolically active cells.

In assay [1] the test system is MCF7. The assay is described as follows: Antiproliferative activity against human MCF7 cells after 72 hrs by MTS assay. The settings on record: MCF7, 72 h. Summed up:
as §1

Assay [2] relates to MCF7. As to the kind of experiment: Induction of apoptosis in human MCF7 cells assessed as condensed chromatin at 25 uM after 72 hrs by DAPI staining-based fluorescence analysis. An outline of the steps: (§2)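 MCF-7 cells (2 × 10³) grown on poly-L-lysine-coated coverslips, treated at 25 µM for 72 h. Then fixed in cold methanol, washed in PBS, stained with DAPI and mounted. Nuclei imaged by fluorescence microscopy; apoptosis scored by nuclear condensation, membrane blebs and apoptotic bodies.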

For assay [3], the system named is MCF7. As to the kind of experiment: Induction of apoptosis in human MCF7 cells assessed as fragmented nuclei at 25 uM after 72 hrs by DAPI staining-based fluorescence analysis. An outline of the steps:
as §2

On to `CCOC(=O)c1ccc(-c2c3c(c(OC)c4c2OCO4)[C@H]([C@H]2OC(=O)c4c2ccc(OC)c4OC)N(C)CC3)cc1`, for which the IC50 is 21.2 µM in the assay on HeLa, 53.1 µM with A549 and 40.7 µM in the assay on MCF7 [1]. Besides, the result in the assay on MCF7 [2] and in the assay with MCF7 [3] was Active.

As for `CCOC(=O)c1cc(-c2c3c(c(OC)c4c2OCO4)[C@H]([C@H]2OC(=O)c4c2ccc(OC)c4OC)N(C)CC3)ccc1Cl`, the IC50 in the assay on HeLa was found to be 9 µM; in the assay with A549 it was 33.8 µM; in the assay on MCF7 [1], 18.8 µM. The result with MCF7 [2] and in the assay with MCF7 [3] was Active.

For the molecule `COc1ccc2c(c1OC)C(=O)O[C@@H]2[C@H]1c2c(cc3c(c2OC)OCO3)CCN1C` [NOSCAPINE], the IC50 amounted to 24 µM in the assay with HeLa, 62.9 µM in the assay on A549 and 42.3 µM in the assay on MCF7 [1].

For the molecule `C=Cc1ccc(-c2c3c(c(OC)c4c2OCO4)[C@H]([C@H]2OC(=O)c4c2ccc(OC)c4OC)N(C)CC3)cc1`, the concentration for half-maximal inhibition (IC50) amounted to 20.3 µM in the assay on HeLa, 42.7 µM in the assay with A549 and 34.3 µM in the assay on MCF7 [1]. In addition, the outcome with MCF7 [2] and with MCF7 [3] was Active.

Turning to `COc1ccc2c(c1OC)C(=O)O[C@@H]2[C@H]1c2c(c(-c3cccnc3)c3c(c2OC)OCO3)CCN1C`, the results for the IC50 in the assay on HeLa, in the assay with A549 and in the assay with MCF7 [1] were 8.9 µM, 31.6 µM and 16.6 µM, respectively.

Consider `COc1ccc2c(c1OC)C(=O)O[C@@H]2[C@H]1c2c(c(-c3ccc(C(F)(F)F)cc3)c3c(c2OC)OCO3)CCN1C`, for which the IC50 in the assay with HeLa is 22.8 µM; in the assay on A549, 57.3 µM; in the assay with MCF7 [1], 41.3 µM.

With `COc1ccc2c(c1OC)C(=O)O[C@@H]2[C@H]1c2c(c(-c3cccc(NC(C)=O)c3)c3c(c2OC)OCO3)CCN1C`, the IC50 was found to be 9.2 µM in the assay on HeLa, 32.6 µM in the assay on A549 and 17.8 µM with MCF7 [1]. In addition, the outcome in the assay with MCF7 [2] and with MCF7 [3] was Active.

The values above are taken from ChEMBL document CHEMBL3352460, “Synthesis and biological evaluation of novel biaryl type α-noscapine congeners” (Bioorg Med Chem Lett, 2014).
